Test results reported in PMC8113979 (Inorganic chemistry, 2017).
Where two headings read alike, the source gives them in different places.

Key:
[1] = system: MRC-5 (human lung fibroblast) cells; assay: MTT cytotoxicity assay in MRC-5 cells; format: cell-based; settings: read-out: IC50 MRC-5 Normoxia, MRC-5 normal lung fibroblasts
HeLa and A549 cell lines = format: cell-based, human
A549 cells = assay: Cellular uptake of cobalt by GFAAS, normalised to protein; format: cell-based, human; settings: A549, 100 μM complex, 24 h
[2] = system: A549 (human lung cancer) cells; assay: MTT cytotoxicity assay in A549 cells; format: cell-based
[3] = system: HeLa (human cervical cancer) cells; assay: MTT cytotoxicity assay in HeLa cells; format: cell-based; settings: for IC50: Homo sapiens, HeLa
[4] = observed in other studies; cited from earlier work
[5] = N-methylimidazole challenge; format: physicochemical; settings: 1 mM complex, 5 mM N-methylimidazole, pH 7.4 PBS, 37 °C, 24 h
Summary of the method: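 Complex at 1 mM final in pH 7.4 PBS with 5 mM N-methylimidazole as competing ligand. Analysed by RP-HPLC right after mixing, then again after 24 h at 37 °C. C18 column (250 × 4.6 mm, 5 μm), 1 mL/min, UV at 220 and 260 nm. Gradient: 10% MeOH/water with 0.1% TFA for 5 min, then linear to 100% MeOH (0.1% TFA) over 20 min. Starting, mono- and disubstituted species quantified from peak areas.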

[6] = Cyclic voltammetry in anhydrous DMF; format: physicochemical; settings: vs SCE, glassy carbon, 0.10 M TBAP, 100 mV/s, 25 °C; for Epc, Co(III/II): irreversible peak potential
hypoxic cells = settings: uptake, hypoxia vs normoxia; cited from earlier work
[7] = value reported for the hypoxia-imaging agent; cited from earlier work
[8] = read-out: IC50 Without TM, A549, without tetrathiomolybdate

SMILES | IC50 [1] | % Disubstituted [5] | % Intact [5] | % Monosubstituted [5] | E1/2,Co(II/I) [6] | Epc, Co(III/II) [6] | also measured
N.N.[Cl][Pt][Cl] [Cisplatin, cisplatin] | 3.5 ± 1.2 µM | – | – | – | – | – | difference in activity under hypoxic versus normoxic conditions (HeLa and A549 cell lines): no difference
O=[N+]([O-])[O-].O=[N+]([O-])[O-].[Co+2] [Co(NO3)2, reference compound] | > 500 µM | – | – | – | – | – | Hypoxia/Normoxia Ratio of uptake (A549 cells): 0.88 ± 0.09; Co/Protein (Hypoxia) (A549 cells): 33 ± 3 pg/µg; Co/Protein (Normoxia) (A549 cells): 37 ± 2 pg/µg
NC(=S)N/N=C/C=N/NC(N)=S [GTS, glyoxal bis(thiosemicarbazone)] | > 20 µM | – | – | – | – | – | IC50 [2, 8]: 0.02 ± 0.01 µM
[SH-].[SH-].[S]=[Mo]=[S] [TM, tetrathiomolybdate] | – | – | – | – | – | – | effect on cell viability ([2]; A549, 5 μM concentration): a TM does not affect the cell viability at 5 μM concentration.
Nc1n[n+]([O-])c2ccccc2[n+]1[O-] [Tirapazamine] | – | – | – | – | – | – | hypoxia selectivity index ([3]; HeLa cells, in our lab): 3.3; IC50 ([3]; read-out: IC50 HeLa Hypoxia): 13 ± 4.2 µM; IC50 ([3]; read-out: IC50 HeLa Normoxia): 44 ± 19 µM; IC50 ([2]; Homo sapiens, A549, read-out: IC50 A549 Hypoxia): 11 ± 6.5 µM; IC50 ([2]; Homo sapiens, A549, read-out: IC50 A549 Normoxia): 60 ± 5.4 µM; typical hypoxia selectivity index [4]: 10
CC(=NN=C(N)[S-])C(C)=NN=C(N)[S-].NCc1ccccc1.NCc1ccccc1.O=[N+]([O-])[O-].[Co+3] [[Co(ATS)(BnA)2]^+] | – | 93% | 0% | 7% | −1.18 V | −0.83 V | –
CC(=NN=C(N)[S-])C(C)=NN=C(N)[S-].O=[N+]([O-])[O-].[Co+3].c1c[nH]cn1.c1c[nH]cn1 [[Co(ATS)(Im)2]^+] | – | 46% | 11% | 43% | −1.19 V | −0.86 V | –
CC(=NN=C(N)[S-])C(C)=NN=C(N)[S-].N.N.O=[N+]([O-])[O-].[Co+3] [[Co(ATS)(NH3)2]^+] | – | 35% | 38% | 27% | −1.18 V | −1.10 V | –
NC([S-])=NN=CC=NN=C(N)[S-].O=[N+]([O-])[O-].[Co+3].c1c[nH]cn1.c1c[nH]cn1 [[Co(GTS)(Im)2]^+] | > 250 µM | 58% | 6% | – | –1.00 V | –0.72 V | IC50 [2, 8]: 2.6 ± 0.4 µM; Hypoxia/Normoxia Ratio of uptake (A549 cells): 1.40 ± 0.09; Co/Protein (Hypoxia) (A549 cells): 20 ± 1 pg/µg; Co/Protein (Normoxia) (A549 cells): 15 ± 1 pg/µg
CC(C=NN=C(N)[S-])=NN=C(N)[S-].NCc1ccccc1.NCc1ccccc1.O=[N+]([O-])[O-].[Co+3] [[Co(PTS)(BnA)2]^+] | – | 93% | 1% | 6% | –1.14 V | –0.84 V | –
CC(C=NN=C(N)[S-])=NN=C(N)[S-].O=[N+]([O-])[O-].[Co+3].c1c[nH]cn1.c1c[nH]cn1 [[Co(PTS)(Im)2]^+] | – | 54% | 7% | 39% | –1.12 V | –0.84 V | –
CC(C=NN=C(N)[S-])=NN=C(N)[S-].N.N.O=[N+]([O-])[O-].[Co+3] [[Co(PTS)(NH3)2]^+] | – | 22% | 56% | 22% | –1.11 V | –0.92 V | –
CN=C([S-])N/N=C(C)/C(C)=N/NC([S-])=NC.[Cu+2] [[Cu(ATSM)]] | – | – | – | – | – | – | hypoxia selectivity (hypoxic cells): 5 ×; reduction potential [7]: −0.59 V
